Results as given in ChEMBL document CHEMBL4007487, “Discovery of Novel Pyridone-Conjugated Monosulfactams as Potent and Broad-Spectrum Antibiotics for Multidrug-Resistant Gram-Negative Infections” (J Med Chem, 2017).
In brackets after ≈: the same amount, converted by molar mass.

Assays:
Klebsiella pneumoniae = assay: Antibacterial activity against extended spectrum beta-lactamase KPC-2 producing multidrug resistant Klebsiella pneumoniae clinical isolates after 18 hrs by broth microdilution method; assay type: functional
Plasma = assay: Fraction unbound in human plasma at 10 uM after 4 hrs by LC-MS/MS based rapid equilibrium dialysis method; assay type: ADME, cell-free
In short: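 Human plasma spiked at 10 μM was dialysed against buffer in a rapid equilibrium dialysis device for 4 h at 37 °C under 5% CO2 (n = 4). Both sides were quantified by LC–MS/MS. Fraction unbound was taken as the buffer concentration divided by the total plasma-side concentration.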

Acinetobacter baumannii = assay: Antibacterial activity against extended spectrum beta-lactamase OXA-23 producing multidrug resistant Acinetobacter baumannii clinical isolates after 18 hrs by broth microdilution method; assay type: functional
Pseudomonas aeruginosa = assay: Antibacterial activity against extended spectrum beta-lactamase IMP-4 producing multidrug resistant Pseudomonas aeruginosa clinical isolates after 18 hrs by broth microdilution method; assay type: functional
Escherichia coli = assay: Antibacterial activity against extended spectrum beta-lactamases producing Escherichia coli clinical isolates after 18 hrs by broth microdilution method; assay type: functional
[1] = Drug degradation in human plasma at 10 uM after 4 hrs by LC-MS/MS analysis; assay type: ADME, cell-free; conditions: read-out: Drug degradation
In short: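 Human plasma containing compound (10 μM, n = 4) was incubated for 4 h at 37 °C under 5% CO2. Concentrations at T0 and at 4 h were measured by LC–MS/MS, and degradation was expressed as a percentage relative to the T0 average.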

in vivo [2] = conditions: Sprague-Dawley, rat, iv, 1 mg/kg
in vivo [3] = conditions: Sprague-Dawley, rat, iv, 1 mg/kg; remark: listed apart in the source
[4] = Clearance in Sprague-Dawley rat at 1 mg/kg, iv measured up to 180 mins by LC-MS/MS analysis; conditions: in vivo
[5] = Volume of distribution in steady state in Sprague-Dawley rat at 1 mg/kg, iv measured up to 180 mins by LC-MS/MS analysis; assay type: ADME, organism-based; conditions: in vivo, read-out: Vdss
In short: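 Male Sprague-Dawley rats (200–220 g, n = 3 per group) received 1.0 mg/kg iv in water. Blood was taken from the retrobulbar vein at 2, 5, 15, 30, 45, 60, 90 and 180 min. Plasma was quantified by LC–MS/MS, and parameters were derived by noncompartmental analysis of mean plasma concentrations.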

[6] = Klebsiella pneumoniae, 18 h, read-out: MIC

| Compound | MIC (Klebsiella pneumoniae) [µg/mL] | Fu (Plasma) [%] | MIC (Acinetobacter baumannii) [µg/mL] | MIC (Pseudomonas aeruginosa) [µg/mL] | MIC (Escherichia coli) [µg/mL] | metabolised at 4 h, 10 µM [1] [%] | MIC (Klebsiella pneumoniae; [6]) [µg/mL] | AUC(0-t) at 3 h (in vivo [2]) [ng·h/mL] | half-life (in vivo [3]) [min] | clearance at 3 h [4] [mL/min/kg] | Vd [5] [L/kg] |
| --- | --- | --- | --- | --- | --- | --- | --- | --- | --- | --- | --- |
| CC(O/N=C(\C(=O)N[C@@H]1C(=O)N(OS(=O)(=O)O)C1(C)C)c1csc(N)n1)c1cc(=O)c(O)cn1O (stereo partly drawn) | 0.03 to 64 | 41 | 0.5 to 64 (≈ 0.939 to 120 µM) | 0.25 to 8 (≈ 0.469 to 15 µM) | 0.06 to 0.25 (≈ 0.113 to 0.469 µM) | 24 |  |  |  |  |  |
| CC(=O)N(O)CCO/N=C(\C(=O)N[C@@H]1C(=O)N(OS(=O)(=O)O)C1(C)C)c1csc(N)n1 |  |  | 16 to 64 (≈ 33.3 to 133 µM) | ≥ 64 | 4 to 32 (≈ 8.32 to 66.6 µM) |  | 32 to 64 (≈ 66.6 to 133 µM) |  |  |  |  |
| CC(C)[C@@H](O/N=C(\C(=O)N[C@@H]1C(=O)N(OS(=O)(=O)O)C1(C)C)c1nsc(N)n1)c1cc(=O)c(O)cn1O |  |  | 0.5 to 64 (≈ 0.89 to 114 µM) | 1 to 4 (≈ 1.78 to 7.12 µM) | 0.5 to 8 (≈ 0.89 to 14.2 µM) |  | 0.5 to 2 (≈ 0.89 to 3.56 µM) |  |  |  |  |
| CC1(C)[C@H](NC(=O)/C(=N\OC(c2cccs2)c2cc(=O)c(O)cn2O)c2csc(N)n2)C(=O)N1OS(=O)(=O)O (stereo partly drawn) |  |  | 0.5 to 2 (≈ 0.832 to 3.33 µM) | 0.5 to 2 (≈ 0.832 to 3.33 µM) |  |  | 0.06 to 16 (≈ 0.0999 to 26.6 µM) |  |  |  |  |
| CC(C)[C@H](O/N=C(\C(=O)N[C@@H]1C(=O)N(OS(=O)(=O)O)C1(C)C)c1csc(N)n1)c1cc(=O)c(O)cn1O |  | 27 | 1 to 2 (≈ 1.78 to 3.57 µM) | 0.125 to 1 (≈ 0.223 to 1.78 µM) | 0.06 to 0.25 (≈ 0.107 to 0.446 µM) | 23 | 0.125 to 1 (≈ 0.223 to 1.78 µM) | 675 | 15.6 | 28.5 | 0.36 |
| CC1(C)[C@H](NC(=O)/C(=N\OC(CO)c2cc(=O)c(O)cn2O)c2csc(N)n2)C(=O)N1OS(=O)(=O)O (stereo partly drawn) |  | 59 | 0.5 to 2 (≈ 0.912 to 3.65 µM) | 0.25 to 16 (≈ 0.456 to 29.2 µM) | 0.06 to 4 (≈ 0.109 to 7.29 µM) | 50 | 0.25 to 64 (≈ 0.456 to 117 µM) |  |  |  |  |
| CC(C)C(O/N=C(\C(=O)N[C@@H]1C(=O)N(OS(=O)(=O)O)C1(C)C)c1nsc(N)n1)c1cc(=O)c(O)cn1O (stereo partly drawn) |  | 28 | 0.5 to 4 (≈ 0.89 to 7.12 µM) | 0.5 to 32 (≈ 0.89 to 57 µM) | 0.06 to 2 (≈ 0.107 to 3.56 µM) | 11 | 0.06 to 1 (≈ 0.107 to 1.78 µM) |  |  |  |  |
| Cn1nc(O)c(=O)nc1SCCO/N=C(\C(=O)N[C@@H]1C(=O)N(OS(=O)(=O)O)C1(C)C)c1csc(N)n1 |  |  | 16 to 64 (≈ 28.3 to 113 µM) | 16 to 64 (≈ 28.3 to 113 µM) | 1 to 8 (≈ 1.77 to 14.2 µM) |  | 16 to 64 (≈ 28.3 to 113 µM) |  |  |  |  |
| CC(C)SCC(O/N=C(\C(=O)N[C@@H]1C(=O)N(OS(=O)(=O)O)C1(C)C)c1csc(N)n1)c1cc(=O)c(O)cn1O (stereo partly drawn) |  | 21 | 0.25 to 2 (≈ 0.412 to 3.3 µM) | 0.25 to 4 (≈ 0.412 to 6.59 µM) |  | 34 | 0.06 to 1 (≈ 0.0989 to 1.65 µM) |  |  |  |  |
| Cc1cc(=O)c(O)cn1CCO/N=C(\C(=O)N[C@@H]1C(=O)N(OS(=O)(=O)O)C1(C)C)c1csc(N)n1 |  |  | 8 to 64 (≈ 15.1 to 121 µM) | 64 (≈ 121 µM) | 1 to 64 (≈ 1.88 to 121 µM) |  | 8 to 64 (≈ 15.1 to 121 µM) |  |  |  |  |
| CSC[C@H](O/N=C(\C(=O)N[C@@H]1C(=O)N(OS(=O)(=O)O)C1(C)C)c1csc(N)n1)c1cc(=O)c(O)cn1O | >0.06 to 64 | 29 | 0.5 to 4 (≈ 0.864 to 6.91 µM) | 0.5 to 2 (≈ 0.864 to 3.46 µM) |  | 39 |  |  |  |  |  |
| COC(=O)C(O/N=C(\C(=O)N[C@@H]1C(=O)N(OS(=O)(=O)O)C1(C)C)c1csc(N)n1)c1cc(=O)c(O)cn1O (stereo partly drawn) |  | 61 | 0.5 to 1 (≈ 0.867 to 1.73 µM) | 1 to 4 (≈ 1.73 to 6.94 µM) | 0.25 to 1 (≈ 0.434 to 1.73 µM) | 66 | 0.25 to 2 (≈ 0.434 to 3.47 µM) |  |  |  |  |
| CC(O/N=C(\C(=O)N[C@@H]1C(=O)N(OS(=O)(=O)O)C1(C)C)c1nsc(N)n1)c1cc(=O)c(O)cn1O (stereo partly drawn) |  | 37 | 2 to 64 (≈ 3.75 to 120 µM) | 0.5 to 64 (≈ 0.937 to 120 µM) |  | 13 | 0.25 to 64 (≈ 0.469 to 120 µM) |  |  |  |  |
| C=CC(O/N=C(\C(=O)N[C@@H]1C(=O)N(OS(=O)(=O)O)C1(C)C)c1csc(N)n1)c1cc(=O)c(O)cn1O (stereo partly drawn) | >0.03 to 64 |  | 0.25 to 2 (≈ 0.459 to 3.67 µM) | 0.5 to 2 (≈ 0.918 to 3.67 µM) |  |  |  |  |  |  |  |
| CSCC(O/N=C(\C(=O)N[C@@H]1C(=O)N(OS(=O)(=O)O)C1(C)C)c1csc(N)n1)c1cc(=O)c(O)cn1O (stereo partly drawn) |  | 32 | 0.125 to 1 (≈ 0.216 to 1.73 µM) | 0.125 to 1 (≈ 0.216 to 1.73 µM) |  | 28 |  | 661 | 15 | 26.1 | 0.37 |
| CO/N=C(\C(=O)N[C@@H]1C(=O)N2C(C(=O)[O-])=CCS[C@H]12)c1csc(N)n1.[Na+] [CEFTIZOXIME SODIUM] |  |  | 32 to 64 | > 64 | 0.5 to 2 |  | 32 to 64 |  |  |  |  |
